Source: ChEMBL document CHEMBL1157895, “Truxillic acid derivatives act as peroxisome proliferator-activated receptor gamma activators” (Bioorg Med Chem Lett, 2010)
The source made the active and inactive calls. No cut-off for these calls is given here.

What was measured:
Format in all cases: functional
[1] = target: T1, Peroxisome proliferator-activated receptor gamma (Homo sapiens, UniProt P37231); assay: (§1) Agonist activity at human PPARgamma at 10 uM by Gal4 transactivation assay relative to pioglitazone
T1 sequence (P37231 whole entry): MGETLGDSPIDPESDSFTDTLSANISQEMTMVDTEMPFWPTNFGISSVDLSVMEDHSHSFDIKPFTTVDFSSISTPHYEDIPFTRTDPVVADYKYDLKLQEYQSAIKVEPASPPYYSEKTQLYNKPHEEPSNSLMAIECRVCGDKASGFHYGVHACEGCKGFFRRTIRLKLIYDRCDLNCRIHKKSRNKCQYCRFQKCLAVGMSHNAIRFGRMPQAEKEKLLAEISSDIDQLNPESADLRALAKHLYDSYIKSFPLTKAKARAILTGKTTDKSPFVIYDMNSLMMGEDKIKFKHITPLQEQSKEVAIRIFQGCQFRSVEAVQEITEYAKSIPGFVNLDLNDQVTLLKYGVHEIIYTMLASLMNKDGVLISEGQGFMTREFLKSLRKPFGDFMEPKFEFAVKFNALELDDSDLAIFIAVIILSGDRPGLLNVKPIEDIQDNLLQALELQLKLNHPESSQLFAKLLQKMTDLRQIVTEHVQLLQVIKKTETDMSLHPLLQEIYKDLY
Outline: (§2)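 Cell-based Gal4-hybrid transactivation assay with a luciferase reporter for human PPARγ. Compounds were tested at 10 µM. Activation is expressed relative to 1 µM pioglitazone, which was set as 100% activation. Values are the mean and standard deviation of at least three independent experiments.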

[2] = target: T2, Peroxisome proliferator-activated receptor alpha (Homo sapiens) (UniProt Q07869); assay: Agonist activity at human PPARalpha at 10 uM by Gal4 transactivation assay relative to pioglitazone
T2 sequence (whole entry): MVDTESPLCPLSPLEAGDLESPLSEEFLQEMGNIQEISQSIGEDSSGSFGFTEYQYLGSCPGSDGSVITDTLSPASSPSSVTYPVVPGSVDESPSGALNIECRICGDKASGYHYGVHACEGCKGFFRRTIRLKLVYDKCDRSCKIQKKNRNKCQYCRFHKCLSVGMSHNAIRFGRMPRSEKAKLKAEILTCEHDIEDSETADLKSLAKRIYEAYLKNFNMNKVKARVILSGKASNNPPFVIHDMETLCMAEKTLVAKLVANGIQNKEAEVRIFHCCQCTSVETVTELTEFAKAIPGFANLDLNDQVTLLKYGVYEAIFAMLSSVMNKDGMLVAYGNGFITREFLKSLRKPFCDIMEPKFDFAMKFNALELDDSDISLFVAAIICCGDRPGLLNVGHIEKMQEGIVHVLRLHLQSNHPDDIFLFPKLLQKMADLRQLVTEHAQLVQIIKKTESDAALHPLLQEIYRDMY

[3] = target: T3, Peroxisome proliferator-activated receptor delta (Homo sapiens) (UniProt Q03181); assay: Agonist activity at human PPARdelta at 10 uM by Gal4 transactivation assay relative to pioglitazone
T3 sequence (whole entry): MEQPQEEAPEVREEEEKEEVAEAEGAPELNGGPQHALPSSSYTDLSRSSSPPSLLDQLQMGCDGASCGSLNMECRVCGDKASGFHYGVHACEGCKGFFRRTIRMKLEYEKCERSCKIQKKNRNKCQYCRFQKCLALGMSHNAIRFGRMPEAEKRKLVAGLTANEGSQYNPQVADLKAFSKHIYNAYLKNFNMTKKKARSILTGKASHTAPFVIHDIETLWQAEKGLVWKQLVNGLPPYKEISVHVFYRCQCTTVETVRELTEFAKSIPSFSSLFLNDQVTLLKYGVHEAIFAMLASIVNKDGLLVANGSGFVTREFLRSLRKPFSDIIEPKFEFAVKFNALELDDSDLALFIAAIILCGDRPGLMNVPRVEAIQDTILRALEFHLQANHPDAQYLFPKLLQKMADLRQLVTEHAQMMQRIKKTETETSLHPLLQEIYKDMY

[4] = target: T1, Peroxisome proliferator-activated receptor gamma; assay: Agonist activity at human PPARgamma by Gal4 transactivation assay
Outline: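 Human PPARγ Gal4-hybrid luciferase reporter transactivation assay. EC50 was calculated from concentration-response data, with maximum activation taken at the highest tested concentration.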

[5] = target: T4, Peroxisome proliferator-activated receptor gamma (Homo sapiens) (UniProt P37231); assay: as §1; outline: as §2
T4 sequence (whole entry): T1 sequence (P37231 whole entry)

Row | SMILES | EC50 [1] | Activity [2] | Activity [3] | EC50 [4] [µM] | Activity [5] [%]
1 | COC(=O)C1C(c2ccccc2)C(C(=O)OCc2ccccc2)C1c1ccccc1 (stereo not given) | Not Active | inactive | inactive |  | 
2 | O=C(O)C1C(c2ccccc2)C(C(=O)OCCCO)C1c1ccccc1 (stereo not given) | Not Active | inactive | inactive |  | 
3 | O=C(O)C1C(c2ccccc2)C(C(=O)N2CCOCC2)C1c1ccccc1 (stereo not given) | Not Active | inactive | inactive |  | 
4 | CC(C)CCOC(=O)C1C(c2ccccc2)C(C(=O)O)C1c1ccccc1 (stereo not given) |  | inactive | inactive | 4.8 | 71
5 | CCC(C)OC(=O)C1C(c2ccccc2)C(C(=O)O)C1c1ccccc1 (stereo not given) |  | inactive | inactive | > 10 | 23
6 | Cc1ccccc1OC(=O)C1C(c2ccccc2)C(C(=O)O)C1c1ccccc1 (stereo not given) |  | inactive | inactive | 10 | 138
7 | O=C(O)C1C(c2ccccc2)C(C(=O)N2CCCCC2)C1c1ccccc1 (stereo not given) | Not Active | inactive | inactive |  | 
8 | O=C(O)C1C(c2ccccc2)C(C(=O)Oc2ccc(O)cc2)C1c1ccccc1 (stereo not given) | Not Active | inactive | inactive |  | 
9 | O=C(O)C1C(c2ccccc2)C(C(=O)OCCO)C1c1ccccc1 (stereo not given) | Not Active | inactive | inactive |  | 
10 | Cc1cccc(OC(=O)C2C(c3ccccc3)C(C(=O)O)C2c2ccccc2)c1 (stereo not given) |  | inactive | inactive | 3.3 | 123
11 | O=C(O)C1C(c2ccccc2)C(C(=O)O)C1c1ccccc1 (stereo not given) | Not Active | inactive | inactive |  | 
12 | CCCCCCOC(=O)C1C(c2ccccc2)C(C(=O)O)C1c1ccccc1 (stereo not given) |  | inactive | inactive | 3.6 | 66
13 | CCCCCCCCOC(=O)C1C(c2ccccc2)C(C(=O)O)C1c1ccccc1 (stereo not given) |  | inactive | inactive | 9.3 | 100
14 | CCCCCCCOC(=O)C1C(c2ccccc2)C(C(=O)O)C1c1ccccc1 (stereo not given) |  | inactive | inactive | 8.6 | 153
15 | COC(=O)C1C(c2ccccc2)C(C(=O)OC)C1c1ccccc1 (stereo not given) | Not Active | inactive | inactive |  | 
16 | CC(C)OC(=O)C1C(c2ccccc2)C(C(=O)O)C1c1ccccc1 (stereo not given) | Not Active | inactive | inactive |  | 
